High-throughput results (PubChem BioAssay)
This is a sample that favours compounds with a hit; in the whole collection about 0.89% have one here.
TNF death inh = blocks TNF-alpha induced death of Jurkat FADD-/- cells; activation (protection from cell death), % at 10 µM; hit rate 0.068% among 220,000; Jurkat FADD-/- TNF necroptosis rescue, ATP luminescence, 24 h; 0 = TNF only, 100 = no-TNF cells;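 active means activation, meaning protection from cell death, of at least 50% relative to plate controls; inactive means activation below 50%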;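 further: necroptosis triggered by 40 ng/mL TNF-alpha added together with compound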
MDM2 E3 inh = inhibitors of human Mdm2 E3 ubiquitin ligase | signal enhancement, % at 5 µM | cell-based MDM2 ubiquitination luciferase reporter, 2 h; 0 = plate control, 100 = twice control, blank-subtracted | Q00987 | hit rate 0.11% among 210,000;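 active means signal enhancement of 30% or more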;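 further: luminescence tracks abundance of the self-degrading MDM2-luciferase fusion protein; higher signal means inhibition of MDM2 E3 ligase activity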
Target sequence (Q00987 whole entry, looked up, the tested form may be a part): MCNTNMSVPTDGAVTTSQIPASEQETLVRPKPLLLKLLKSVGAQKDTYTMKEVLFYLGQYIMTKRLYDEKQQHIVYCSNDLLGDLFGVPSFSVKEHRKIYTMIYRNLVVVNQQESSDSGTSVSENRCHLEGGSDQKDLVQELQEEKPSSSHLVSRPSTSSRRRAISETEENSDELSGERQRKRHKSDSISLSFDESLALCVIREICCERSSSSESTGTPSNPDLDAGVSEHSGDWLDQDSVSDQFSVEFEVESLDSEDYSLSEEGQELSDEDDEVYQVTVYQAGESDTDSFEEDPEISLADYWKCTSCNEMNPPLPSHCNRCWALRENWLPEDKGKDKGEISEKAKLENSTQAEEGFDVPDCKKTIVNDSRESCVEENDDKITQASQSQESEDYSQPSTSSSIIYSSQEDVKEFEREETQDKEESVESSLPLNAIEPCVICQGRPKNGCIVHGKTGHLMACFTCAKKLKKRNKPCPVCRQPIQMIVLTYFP
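test system = mammalian cells stably expressing self-ubiquitinating, self-degrading MDM2 E3–luciferase fusion | quantity = 2000 cells/well | incubation = cell settling 4 h, compound treatment 2 h, both 37 °C | signal = luminescence with SteadyLite reagent, 15 min at room temperature | evaluation = % enhancement relative to plate controls after blank subtraction | benchmarks = plate controls and plate blanks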
E-sel TNF inh = blocks E-selectin expression induced by TNF alpha. HUVEC TNFa-induced E-selectin immunofluorescence, high content. inhibition, % at 2 µM. hit rate 0.71% among 120,000;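 active means inhibition above the batch mean plus 3 SD, and confirmed as a hit on visual image review, cut at about 43% in these data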;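 further: 0% = TNF-stimulated DMSO wells and 100% = unstimulated control wells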
zVAD death inh = blocks zVAD induced death of L929 cells | hit rate 0.38% among 220,000 | L929 zVAD necroptosis rescue, ATP luminescence, 24 h; with zVAD 60 µM | AID 1377 | viability rescue, % at 10 µM;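 active means activation, scaled between plate controls, above about 75%, limit read from the data; inactive means activation under that limit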;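 further: 0% = zVAD with DMSO and 100% = DMSO alone without zVAD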
HSV augment = increases HSV replication in cells | maximum fold increase | HSV replication augmentation in cells, fold increase | AID 1956 | hit rate 0.005% among 220,000; in the data active means maximum fold increase above about 1.5; tested in PC3 cells
The depositor's hits bear a star.

How did COc1ccc(/C=N/NC(=O)C(=O)Nc2ccccn2)cc1OC do in these assays?
TNF death inh: 0; MDM2 E3 inh: -1; zVAD death inh: 1; HSV augment: inactive

Results for Cc1cc(N)n(Cc2cccs2)n1 ?
TNF death inh: 9; MDM2 E3 inh: 6; zVAD death inh: 9; HSV augment: inactive

How did C/C=C/C(=O)Nc1cccc(C2=NOC3(C2)C[C@@H](C(N)=O)N(C(=O)C(c2ccccc2)c2ccccc2)C3)c1 (some centres not stated) do in these assays?
TNF death inh: 0; MDM2 E3 inh: -1; zVAD death inh: -1; HSV augment: inactive

Results for CCN(C(=O)CSc1nc2ccccc2c(=O)n1-c1cccc(C)c1)C1CCS(=O)(=O)C1 (configuration not stated) ?
TNF death inh: 1; MDM2 E3 inh: 63*; zVAD death inh: -1; HSV augment: inactive

How did COc1ccc(NC(=O)c2ccc(OC(=S)N(C)c3ccc(OC)cc3)cc2)cc1 do in these assays?
TNF death inh: 68*; MDM2 E3 inh: -20; E-sel TNF inh: -35; zVAD death inh: 0; HSV augment: inactive

Results for CCOC(=O)C1C(c2cc(OC)c(OC)c(OC)c2)NC(=S)NC1(O)C(F)(F)F (configuration not stated) ?
TNF death inh: -3; MDM2 E3 inh: -21; E-sel TNF inh: 9; zVAD death inh: 0; HSV augment: inactive

Results for COc1ccc(-c2nc(CNS(=O)(=O)c3ccc(OC)c(OC)c3)cs2)cc1 ?
TNF death inh: -1; MDM2 E3 inh: -13; E-sel TNF inh: 58*; zVAD death inh: 2; HSV augment: inactive

Results for CCc1cc(C(=O)Nc2ccccc2)cs1 ?
TNF death inh: 0; MDM2 E3 inh: -24; E-sel TNF inh: 63*; zVAD death inh: 2; HSV augment: inactive

Results for Cc1ccc2cc(C#N)c(N3CCCC3)nc2c1C ?
TNF death inh: -2; MDM2 E3 inh: -21; E-sel TNF inh: 100*; zVAD death inh: -1

Results for COc1ccccc1NC(=O)C(=O)N/N=C(\C)CC(=O)Nc1ccc(OCc2ccccc2)cc1 ?
TNF death inh: -2; MDM2 E3 inh: -10; E-sel TNF inh: -18; zVAD death inh: 2; HSV augment: inactive

Results for Cc1cc2c(c(=O)o1)C(c1ccc([N+](=O)[O-])o1)C(C#N)=C(N)O2 (configuration not stated) ?
TNF death inh: -1; MDM2 E3 inh: -5; zVAD death inh: -1; HSV augment: inactive

Results for CC(C)c1ccc(Nc2nc(NCc3ccco3)nc(N3CCOCC3)n2)cc1 ?
TNF death inh: 2; MDM2 E3 inh: -16; zVAD death inh: 87*; HSV augment: inactive

Results for O=C1CSC(=S)N1/N=C/c1cccnc1 ?
TNF death inh: 1; MDM2 E3 inh: -5; zVAD death inh: 0; HSV augment: inactive

How did Cc1cc(NC(=O)CCCS(=O)(=O)c2nc(-c3cccs3)cc(C(F)(F)F)n2)no1 do in these assays?
TNF death inh: -15; MDM2 E3 inh: 21; zVAD death inh: 59; HSV augment: inactive

Results for COc1ccc2[nH]c3c4c(ccc3c2c1)C(=O)C=CC4=O ?
TNF death inh: -29; MDM2 E3 inh: 32*; zVAD death inh: 29; HSV augment: inactive

What do the screens show for `CN(C)c1cc(C(F)(F)F)nc(-c2ccccn2)n1`?
TNF death inh: -1; MDM2 E3 inh: 31*; E-sel TNF inh: -23; zVAD death inh: 0; HSV augment: inactive

How did COc1cccc(-n2c(SC3CCOC3=O)nc3ccccc3c2=O)c1 (configuration not stated) do in these assays?
TNF death inh: -1; MDM2 E3 inh: -10; E-sel TNF inh: 96*; zVAD death inh: 0; HSV augment: inactive

Results for Cc1csc(Nc2ccccc2)[n+]1-c1ccccc1 ?
TNF death inh: 56*; MDM2 E3 inh: -4; zVAD death inh: 1; HSV augment: inactive

What do the screens show for `CCN1c2ccccc2-c2nc3ccccc3n2C1c1cccnc1` (configuration not stated)?
TNF death inh: -5; MDM2 E3 inh: -5; E-sel TNF inh: 100*; zVAD death inh: 0; HSV augment: inactive

Results for C=CCn1c(COc2cccc(C)c2C)nnc1SCC(=O)N1CCN(c2ccccc2)CC1 ?
TNF death inh: 1; MDM2 E3 inh: -8; E-sel TNF inh: 68*; zVAD death inh: 0; HSV augment: inactive

Results for Cc1ccc(CNC(=O)CCc2nc3ccccc3c(=O)[nH]2)cc1 ?
TNF death inh: 1; MDM2 E3 inh: -1; E-sel TNF inh: 62*; zVAD death inh: 3; HSV augment: inactive

What do the screens show for `O=C(NC(C(=O)c1ccccc1)N1CCOCC1)c1cccs1` (configuration not stated)?
TNF death inh: -2; MDM2 E3 inh: -17; E-sel TNF inh: -3; zVAD death inh: 0; HSV augment: inactive

Results for COc1ccc(-c2cnnn2-c2ccc(N)cc2)cc1OC ?
TNF death inh: 0; MDM2 E3 inh: -1; E-sel TNF inh: 13; zVAD death inh: 1; HSV augment: inactive

How did O=S(=O)(NCCc1cn2ccccc2n1)c1ccc(F)c(C(F)(F)F)c1 do in these assays?
TNF death inh: 1; MDM2 E3 inh: -26; zVAD death inh: 0; HSV augment: inactive

How did C=CCNC(=O)/C=C/c1cccs1 do in these assays?
TNF death inh: 0; MDM2 E3 inh: -14; E-sel TNF inh: 94*; zVAD death inh: -1; HSV augment: inactive

Results for CSCC[C@H](NC(=O)Nc1ccc(Oc2ccccc2)cc1)C(=O)O ?
TNF death inh: 2; MDM2 E3 inh: -19; zVAD death inh: 0; HSV augment: inactive

How did COc1cc(SC)ccc1C(=O)N(Cc1ccccc1)c1ccccn1 do in these assays?
TNF death inh: 1; MDM2 E3 inh: -11; zVAD death inh: -1; HSV augment: inactive

How did CC(C)CC(=O)N1CCN(Cc2ccccc2[N+](=O)[O-])CC1 do in these assays?
TNF death inh: 0; MDM2 E3 inh: 3; zVAD death inh: 1; HSV augment: inactive

How did COC(=O)CCC(=O)Nc1nc(-c2ccccc2)cs1 do in these assays?
TNF death inh: 0; E-sel TNF inh: 62*; zVAD death inh: 0; HSV augment: inactive

What do the screens show for `CC(C)(C)OC(=O)NCCCC1=CC2=CC(=O)C(C)(O)C(=O)C2=CO1` (configuration not stated)?
HSV augment: inactive

What do the screens show for `CC(=O)N(CC1CCCO1)c1nnc(-c2cnccn2)s1` (configuration not stated)?
TNF death inh: 76*; MDM2 E3 inh: -15; E-sel TNF inh: 5; zVAD death inh: 0; HSV augment: inactive

How did O=C(N/N=C\c1ccc(Cl)cc1Cl)c1sccc1-n1cccc1 do in these assays?
TNF death inh: -3; MDM2 E3 inh: -12; E-sel TNF inh: -11; zVAD death inh: 89*; HSV augment: inactive
